Assay outcomes (PubChem BioAssay)
HIV Env fusion: inhibitors of HIV Env-mediated cell fusion | HeLa-JRFL Env/CEM21 cell fusion, luciferase | AID 651610 | hit rate 1.1% among 360,000 | inhibition, % at 12.3 µM;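 active = mean replicate inhibition score of at least 50 and every replicate individually at or above 50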
GSK3beta inhib: inhibitors of human GSK3beta kinase. GST-GSK3beta kinase, ADP-Glo luminescence, 60 min; stronger effect = lower value. activity score (negative = inhibition), % at 10 µM. hit rate 0.038% among 300,000. AID 2097;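 active = more than half of replicate wells score below -50%, meaning over 50% inhibition versus plate controls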
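Test system: GST-fused GSK3beta enzyme, cell-free | Quantity: 1.6 ng GST-GSK3beta enzyme per well | Reagent: 25 µM ATP with peptide substrate | Schedule: 60 min enzyme reaction, room temperature | Signal: Luminescent ADP-Glo measurement of ADP formed | Read-out basis: Score relative to plate controls | Control set: DMSO and 20 µM GW8510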
GSK3A inh: human GSK-3 alpha kinase inhibition | P49840 | ADP-Glo luminescence, 60 min | inhibition, % at 10 µM | hit rate 0.1% among 320,000;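 active = more than half of replicates show inhibition above 20%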;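 note: GST-tagged GSK-3 alpha with peptide substrate and 25 µM ATP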
Target sequence (P49840 whole entry, looked up): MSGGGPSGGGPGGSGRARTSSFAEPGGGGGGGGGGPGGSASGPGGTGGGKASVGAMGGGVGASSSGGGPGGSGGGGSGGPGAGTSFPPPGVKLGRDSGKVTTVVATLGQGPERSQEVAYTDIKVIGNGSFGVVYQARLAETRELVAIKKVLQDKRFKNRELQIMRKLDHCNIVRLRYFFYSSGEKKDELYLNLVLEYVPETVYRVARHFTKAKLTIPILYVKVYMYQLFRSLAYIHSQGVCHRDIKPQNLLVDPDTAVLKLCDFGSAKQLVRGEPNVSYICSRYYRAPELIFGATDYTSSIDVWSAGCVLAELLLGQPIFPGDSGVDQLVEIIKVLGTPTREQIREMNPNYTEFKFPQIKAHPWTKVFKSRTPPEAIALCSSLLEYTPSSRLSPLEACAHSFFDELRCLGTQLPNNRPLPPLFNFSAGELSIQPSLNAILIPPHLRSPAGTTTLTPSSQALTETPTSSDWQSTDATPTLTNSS
INS-1E GSIS act: GLuc luminescence reporter in INS-1E cells, primary screen for activators of glucose-dependent secretion of insulin; INS-1E GLuc reporter insulin secretion, 2-3 h; activation, % at 16.6 µM; hit rate 0.61% among 370,000;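 active = lowest replicate activation of at least 40%, so every replicate reaches that level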
CDK5 p35 inh: CDK5/p35 (human) kinase inhibition | hit rate 0.01% among 330,000 | Q00535+Q15078 | Recombinant CDK5/p35, ADP-Glo luminescence, 60 min | AID 488839 | inhibition, % at 10 µM;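 active = highest replicate inhibition of at least 50% and at least 75% of replicates reaching 50%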
STK33 kinase inh: human STK33 kinase inhibition. purified STK33, MBP phosphorylation, ADP-Glo luminescence. inhibition, % at 10 µM. hit rate 0.073% among 320,000;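 active = inhibition at or above 25%, using the most active replicate where run in duplicate; inactive = inhibition below 25%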
Hits are given with their value; – = inactive; · = no result shown; [ ] = remark or other dose. The list is not random: actives were taken first. Their share in the collection is about 1.4%.

SMILES | HIV Env fusion | GSK3beta inhib | GSK3A inh | INS-1E GSIS act | CDK5 p35 inh | STK33 kinase inh
CCCc1nc(N)sc1C(=O)OCC | · | – | – | 112 | – | –
C/C(Cl)=C\Cn1c(N2CCCC2)nc2c1c(=O)[nH]c(=O)n2C | · | – | – | 49.3 | – | –
COc1ccc2c3c([nH]c2c1)[C@H](CO)N(C(=O)CN(C)C)CC31CN(C(=O)c2ccncc2)C1 | · | · | · | – | · | ·
O=C(O)COc1ccc2c3c(c(=O)oc2c1)CCC3 | · | – | – | 131 | – | –
O=C(NCCSCc1ccccc1)c1ccc(C2SCC(=O)N2Cc2ccccc2)cc1 (configuration not stated) | 63.7 | – | – | · | – | –
C[C@H](CO)N1C[C@H](C)[C@H](CN(C)C(=O)C2CCC2)Oc2ncc(-c3ccc(F)cc3)cc2C1=O | – | · | · | – | · | ·
CCCNC(=O)N1CC2(C1)[C@H](c1ccccc1)[C@@H](CO)N2Cc1ccc(F)cc1 | · | · | · | – | · | ·
O=C(CSc1nc2c(oc3ccccc32)c(=O)n1CC1CCCO1)NCc1ccccc1 (configuration not stated) | – | – | – | – | – | –
C[C@@H]1CN([C@@H](C)CO)C(=O)c2cc(C#C[C@@H](C)O)cnc2O[C@@H]1CN(C)C(=O)CN1CCOCC1 | – | · | · | – | · | ·
COc1ccc(NC(=O)c2cc([N+](=O)[O-])ccc2O)cc1 | 83 | – | – | – | – | 37
C[C@@H](NC(=O)N(C)C[C@@H]1OCc2ccccc2-c2ccccc2C(=O)N([C@@H](C)CO)C[C@@H]1C)c1ccccc1 | – | · | · | – | · | ·
CCNc1nc2c(c(=O)[nH]c(=O)n2C)n1Cc1ccc(F)cc1 | – | – | – | 49 | – | –
CC(C)CCn1c(=O)c2ccccc2n2c(CN3CCOCC3)nnc12 | – | – | – | 45 | – | –
COc1ccc2c3c([nH]c2c1)[C@@H](CO)N(C(C)=O)CC31CN(C(=O)c2cccc(F)c2)C1 | · | · | · | – | · | ·
COc1ccc2c3c([nH]c2c1)[C@@H](CO)N(C(=O)C1CCCCC1)CC31CN(C(=O)c2ccncc2)C1 | · | · | · | – | · | ·
C[C@H]1CN([C@@H](C)CO)C(=O)c2cccc(NC(=O)Nc3ccc(C(F)(F)F)cc3)c2O[C@@H]1CN(C)Cc1ccc(-c2ccccc2)cc1 | · | · | · | – | · | ·
CC(C)NC(=O)C1(C)CCN1Cc1cccc(C#N)c1 (configuration not stated) | – | · | · | 43.0 | · | ·
CCCn1c(C)cc(C(=O)COc2ccc(C)nc2[N+](=O)[O-])c1C | – | – | – | · | – | –
COc1cccc(S(=O)(=O)N[C@@H]2CC[C@H](CC(=O)NCc3ccncc3)O[C@@H]2CO)c1 | 56[16.7 µM] | · | · | – | · | ·
Cc1noc(C)c1S(=O)(=O)N(C)C[C@H]1Oc2ccc(NC(=O)Cc3cn(C)c4ccccc34)cc2CC(=O)N([C@H](C)CO)C[C@@H]1C | – | · | · | – | · | ·
Nc1ccn(C2OC(COP(=O)(O)O)C(O)C2O)c(=O)n1 (configuration not stated) | 82.2 | · | · | – | – | ·
Cc1cccc(C)c1NC(=O)N1CCN(c2nc3ccccc3s2)CC1 | 72 | – | – | · | – | –
COCc1[nH]nc2c1C(c1ccc(F)cc1)N(Cc1ccccc1)C2=O (configuration not stated) | 77 | · | · | – | · | ·
CCOC(=O)CCCCCC(=O)Nc1ccc2c(c1)C(=O)N([C@@H](C)CO)C[C@H](C)[C@H](CN(C)S(=O)(=O)c1ccc(F)cc1)O2 | · | · | · | – | · | ·
C=CCn1c(SCC(=O)N2CCN(C(=O)OCC)CC2)nc2c([nH]c3ccccc32)c1=O | – | · | · | 43 | · | ·
SMILES | HIV Env fusion | GSK3beta inhib | GSK3A inh | INS-1E GSIS act | CDK5 p35 inh | STK33 kinase inh
CCOC(=O)[C@H]1[C@H]2COc3ccc(Br)cc3[C@@H]2N2C(=O)N(c3ccc(F)cc3)C(=O)[C@@]12C | – | · | – | – | – | –
COc1ccc2c(c1)CCc1c(C(=O)NCCc3ccc(OC)c(OC)c3)noc1-2 | 59 | · | – | · | – | –
COCCCN(C(=S)NC(=O)C12CC3CC(CC(C3)C1)C2)c1c(N)n(Cc2ccccc2)c(=O)[nH]c1=O | 84 | – | – | – | – | –
CO[C@H]1CN(C)C(=O)c2cc(NC(=O)C3CCOCC3)ccc2OC[C@@H](C)N(C(=O)c2ccccc2)C[C@@H]1C | · | · | · | – | · | ·
O=C(CSc1nc2ccccc2c(=O)n1CC1CCCO1)NCc1ccccc1 (configuration not stated) | – | – | – | 143 | – | –
CCc1ccc(OCC(=O)NC(=S)Nc2ccc(F)cc2)c(Br)c1 | · | – | – | 59 | – | –
Cc1ccc(S(=O)(=O)N[C@@H]2CC[C@@H](CC(=O)N3CCC(Cc4ccccc4)CC3)O[C@@H]2CO)cc1 | – | · | · | – | · | ·
CSc1c(CC(=O)NCCCO)n(Cc2ccccc2)c2ccccc12 | – | – | – | – | – | –
C=CCN=C1NC(c2ccc(Cl)cc2)C(C(=O)OC)=C(C)N1C (configuration not stated) | 55.1 | · | · | – | · | ·
COC(=O)C1=C(C)N(Cc2cccc(C(F)(F)F)c2)C(=NCc2ccc(C(F)(F)F)cc2)NC1c1cccc(F)c1 (configuration not stated) | – | · | · | · | · | ·
Cc1noc(C)c1NC(=O)Nc1cccc2c1O[C@H](CN(C)Cc1ccc3c(c1)OCO3)[C@H](C)CN([C@@H](C)CO)C2=O | – | · | · | – | · | ·
CCS(=O)(=O)Nc1ccc2c(c1)C(=O)N(C)C[C@@H](OC)[C@@H](C)CN(CC1CCCC1)[C@H](C)CO2 | – | · | · | – | · | ·
CCC(=O)N1CC2(C1)[C@H](c1ccccc1)[C@H](CO)N2C(=O)c1ccccc1 | · | · | · | – | · | ·
COc1ccc(C(=O)c2sc(NC(C)C)nc2N)cc1OC | · | · | 91 | · | – | –
CCOc1ccc2oc(C(=O)N(C)CCc3ccc(OC)c(OC)c3)c(C)c2c1 | – | · | – | 49.7 | – | –
Cc1noc(C)c1S(=O)(=O)Nc1ccc2c(c1)C(=O)N([C@H](C)CO)C[C@@H](C)[C@H](CN(C)S(=O)(=O)c1ccccc1)OCCCC[C@@H](C)O2 | – | · | · | – | · | ·
O=C(NCC[C@@H]1CC[C@H](NS(=O)(=O)c2cccc(F)c2)[C@@H](CO)O1)Nc1cc(F)ccc1F | – | · | · | – | · | ·
O=C(c1cccc(Cl)c1)N1CCN(C(=O)c2ccccc2F)CC1 | · | – | – | · | – | –
NS(=O)(=O)c1ccc2c(c1)C(=NO)c1cc(S(N)(=O)=O)ccc1-2 | – | – | – | – | – | 72
COC(=O)c1ccc(NC(=O)c2cccc(N3C(=O)C4C5C=CC(C6CC56)C4C3=O)c2)cc1 (configuration not stated) | 64 | – | – | – | – | –
C[C@@H]1CN([C@@H](C)CO)C(=O)Cc2cc(NC(=O)C3CC3)ccc2O[C@H]1CN(C)Cc1ccc(C(=O)Nc2ccccc2N)cc1 | – | · | · | – | · | ·
COC(=O)C1=C(C)N(Cc2cccc(C(F)(F)F)c2)C(=NCc2ccc(C(F)(F)F)cc2)NC1c1ccc(C(F)(F)F)cc1 (configuration not stated) | – | · | · | 814.8 | · | ·
CN(C[C@H](Cc1ccccc1)N(C[C@H](c1ccccc1)N(CCc1ccccc1)N=O)N=O)N=O | 74 | – | · | – | – | –
C[C@H]1CCCCO[C@H](CN(C)Cc2ccc(Cl)c(Cl)c2)[C@@H](C)CN([C@@H](C)CO)C(=O)c2cc(NC(=O)NC3CCCCC3)ccc2O1 | – | · | · | – | · | ·
O=S(=O)(N[C@H]1CC[C@H](CCn2cc(-c3cccc(F)c3)nn2)O[C@@H]1CO)c1ccc(F)cc1 | – | · | · | – | · | ·
CC1(C)CC(=O)C2=C(C1)N=C1c3ccccc3C(=O)C1C2c1ccc(Cl)cc1 (configuration not stated) | · | – | – | · | – | –
